Measurements from ChEMBL document CHEMBL4725282, “Discovery of a Conformationally Constrained Oxazolidinone with Improved Safety and Efficacy Profiles for the Treatment of Multidrug-Resistant Tuberculosis” (J Med Chem, 2020).

Columns and labels:
[1] = Half life in Beagle dog hepatocytes at 2 uM by LC-MS/MS analysis; assay type: ADME, cell-based, Canis lupus familiaris, Hepatocyte
Outline: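 Hepatocytes (male CD-1 mouse, male SD rat, male beagle dog, male cynomolgus monkey, pooled human), final 1 μM compound and 1 million cells/mL, made by mixing 2 μM compound with 2 million cells/mL. Incubated at 37 °C in a CO2 incubator; sampled at 0, 15, 30, 60, 90 and 120 min. Quenched with methanol/ACN containing 0.1% formic acid. Parent remaining measured by LC-MS/MS.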

Cytochrome P450 1A2 = target: T1, Cytochrome P450 1A2 (Homo sapiens, UniProt P05177); test: Inhibition of CYP1A2 in human liver microsomes after 20 mins by LC-MS/MS analysis; assay type: ADME
T1 sequence (P05177 whole entry): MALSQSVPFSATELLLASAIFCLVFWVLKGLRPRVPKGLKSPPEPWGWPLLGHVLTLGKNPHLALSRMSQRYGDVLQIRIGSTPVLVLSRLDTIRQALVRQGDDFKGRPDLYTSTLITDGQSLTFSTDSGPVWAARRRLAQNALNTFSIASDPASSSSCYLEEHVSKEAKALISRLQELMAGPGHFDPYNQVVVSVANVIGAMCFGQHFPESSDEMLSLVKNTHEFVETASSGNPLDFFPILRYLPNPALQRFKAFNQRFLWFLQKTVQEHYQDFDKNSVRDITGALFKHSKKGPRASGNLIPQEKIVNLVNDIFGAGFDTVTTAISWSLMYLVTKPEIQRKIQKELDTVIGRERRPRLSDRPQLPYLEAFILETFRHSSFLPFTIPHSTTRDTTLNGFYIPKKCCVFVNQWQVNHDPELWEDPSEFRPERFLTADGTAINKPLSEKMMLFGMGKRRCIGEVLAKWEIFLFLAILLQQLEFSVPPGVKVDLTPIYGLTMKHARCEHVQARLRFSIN
Outline: (§1)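 Human liver microsomes (0.2 mg/mL) in phosphate buffer, 20 min incubation with compound at 0.1-50 μM alongside isoform-specific substrates and a positive control. Substrate remaining monitored by LC-MS/MS at each concentration; IC50 derived.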

Cytochrome P450 2D6 = Cytochrome P450 2D6 (Homo sapiens, UniProt P10635); test: Inhibition of CYP2D6 in human liver microsomes after 20 mins by LC-MS/MS analysis; assay type: ADME; outline: as §1
[2] = Toxicity in Mycobacterium tuberculosis H37Rv infected Balb/c mouse assessed as change in body weight at 100 mg/kg/day, po administered via gavage 5 times per week for 3 weeks starting from 10 days post-infection (reference value: 21.29 +/- 0.84 g); assay type: organism-based; conditions: in vivo, 504 h, time 21 day
[3] = Toxicity in female Sprague-Dawley rat assessed as effect on food consumption at 50 to 450 mg/kg/day, po administered for 4 weeks measured at 1 week interval; assay type: organism-based; conditions: in vivo, 672 h, dose 50-450 mg/kg/day
Outline: (§2)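 SD rats, 6-7 weeks old (96 in total), split into vehicle, 50, 150 and 450 mg/kg/day groups of 12 females and 12 males each, given oral doses once daily for 4 weeks, then 2 weeks of recovery. Mortality, body weight, food intake, eyes, urine and neuropsychic signs were observed. Organ and bone marrow histopathology was done on 8 rats per sex per group after the last dose and on the remaining 4 per sex after 14 days of recovery.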

[4] = Toxicity in female Sprague-Dawley rat assessed as histopathological changes at 50 to 450 mg/kg/day, po administered for 4 weeks measured post last dose; assay type: organism-based; conditions: in vivo, 672 h, dose 50-450 mg/kg/day; outline: as §2
[5] = Toxicity in female Sprague-Dawley rat assessed as effect on food consumption at 50 to 450 mg/kg/day, po administered for 4 weeks followed by 2 week recovery period measured at 1 week interval; assay type: organism-based; conditions: in vivo, 672 h, dose 50-450 mg/kg/day; outline: as §2
[6] = Toxicity in male Sprague-Dawley rat assessed as body weight loss at 50 to 450 mg/kg/day, po administered for 4 weeks followed by 2 week recovery period measured at 1 week interval; assay type: organism-based; conditions: in vivo, 672 h, dose 50-450 mg/kg/day; outline: as §2
[7] = Toxicity in male Sprague-Dawley rat assessed as changes in neuropsychic symptoms at 50 to 450 mg/kg/day, po administered for 4 weeks followed by 2 week recovery period measured during last 24 hrs of recovery period; assay type: organism-based; conditions: in vivo, 672 h, dose 50-450 mg/kg/day
Outline: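 SD rats aged 6-7 weeks, 12 male and 12 female per group, in four groups: vehicle control, 50, 150 and 450 mg/kg/day. Dosing was oral, once daily, for 4 weeks, then a 2-week recovery period. Clinical symptoms were observed starting before administration. 8 per sex were dissected after the last dose and the remaining 4 per sex after 14 days of recovery.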

[8] = Toxicity in male Sprague-Dawley rat assessed as histopathological changes in bone marrow at 450 mg/kg/day, po administered for 4 weeks followed by 2 week recovery period; assay type: organism-based; conditions: in vivo, 672 h
[9] = Toxicity in female Sprague-Dawley rat assessed as change in red blood cell count at 50 mg/kg/day, po administered for 4 weeks followed by 2 week recovery period (Rvb =7.32 +/- 0.20 10^12/L); assay type: organism-based; conditions: in vivo, 672 h
[10] = Toxicity in male Sprague-Dawley rat assessed as change in platelet count at 50 mg/kg/day, po administered for 4 weeks followed by 2 week recovery period (Rvb =1077 +/- 117 10^9/L); assay type: organism-based; conditions: in vivo, 672 h
[11] = Toxicity in male Sprague-Dawley rat assessed as change in mean corpuscular volume at 50 mg/kg/day, po administered for 4 weeks followed by 2 week recovery period (Rvb =57.5 +/- 2.0 fL); assay type: organism-based; conditions: in vivo, 672 h
[12] = Toxicity in male Sprague-Dawley rat assessed as change in reticulocyte level at 50 mg/kg/day, po administered for 4 weeks followed by 2 week recovery period (Rvb =2.48 +/- 0.34 %); assay type: organism-based; conditions: in vivo, 672 h
[13] = Toxicity in female Sprague-Dawley rat assessed as change in white blood cell count at 150 mg/kg/day, po administered for 4 weeks followed by 2 week recovery period (Rvb =3.61 +/- 0.75 10^9/L); assay type: organism-based; conditions: in vivo, 672 h
[14] = Toxicity in female Sprague-Dawley rat assessed as change in platelet count at 150 mg/kg/day, po administered for 4 weeks followed by 2 week recovery period (Rvb =1051 +/- 122 10^9/L); assay type: organism-based; conditions: in vivo, 672 h
[15] = Toxicity in female Sprague-Dawley rat assessed as change in mean corpuscular hemoglobin at 150 mg/kg/day, po administered for 4 weeks followed by 2 week recovery period (Rvb =18.5 +/- 0.6 pg); assay type: organism-based; conditions: in vivo, 672 h
[16] = Toxicity in female Sprague-Dawley rat assessed as change in mean corpuscular volume at 450 mg/kg/day, po administered for 4 weeks followed by 2 week recovery period (Rvb =56.1 +/- 0.8 fL); assay type: organism-based; conditions: in vivo, 672 h
[17] = Toxicity in female Sprague-Dawley rat assessed as change in mean corpuscular hemoglobin at 450 mg/kg/day, po administered for 4 weeks followed by 2 week recovery period (Rvb =18.5 +/- 0.6 pg); assay type: organism-based; conditions: in vivo, 672 h
[18] = Toxicity in female Sprague-Dawley rat assessed as change in reticulocyte level at 450 mg/kg/day, po administered for 4 weeks followed by 2 week recovery period (Rvb =2.85 +/- 0.53 %); assay type: organism-based; conditions: in vivo, 672 h
[19] = Toxicity in female Sprague-Dawley rat assessed as change in neutrophil level at 450 mg/kg/day, po administered for 4 weeks followed by 2 week recovery period (Rvb =18.5 +/- 5.3 %); assay type: organism-based; conditions: in vivo, 672 h

Sequence of Cytochrome P450 2D6 (P10635 whole entry): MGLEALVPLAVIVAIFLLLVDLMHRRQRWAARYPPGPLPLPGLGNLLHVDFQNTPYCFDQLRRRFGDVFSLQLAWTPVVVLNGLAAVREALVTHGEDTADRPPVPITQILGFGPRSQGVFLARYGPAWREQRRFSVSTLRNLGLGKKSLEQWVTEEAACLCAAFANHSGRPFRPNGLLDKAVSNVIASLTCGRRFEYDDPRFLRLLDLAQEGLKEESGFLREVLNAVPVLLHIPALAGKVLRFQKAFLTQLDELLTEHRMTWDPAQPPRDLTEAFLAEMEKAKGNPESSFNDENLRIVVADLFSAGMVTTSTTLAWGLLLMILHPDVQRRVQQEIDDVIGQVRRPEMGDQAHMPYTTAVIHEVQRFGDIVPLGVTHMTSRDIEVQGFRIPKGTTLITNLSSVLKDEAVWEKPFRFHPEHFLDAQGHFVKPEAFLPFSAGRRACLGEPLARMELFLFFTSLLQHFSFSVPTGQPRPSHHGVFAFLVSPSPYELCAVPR

Work on CC(=O)NC[C@@H]1OC(=O)N2c3cc(F)c(N4CCSCC4)cc3OC[C@@H]12 yielded a half-life at 2 µM [1] of 1.13 h, an IC50 (Cytochrome P450 1A2) greater than 50 µM and an IC50 (Cytochrome P450 2D6) greater than 50 µM. For the same compound, the Activity [2] was 21.25 g, the Activity [3] was “Non-Toxic” and the Activity [4] was “Non-Toxic”. The Activity [5] was “Non-Toxic”, the Activity [6] was “Non-Toxic” and the Activity [7] was “Non-Toxic”. The Activity [8] was “Non-Toxic”, the Activity [9] was 6.85 10^12/L and the Activity [10] was 955 10^9/L. The Activity [11] was 59.7 fL, the Activity [12] was 2.97% and the Activity [13] was 3.04 10^9/L. The Activity [14] was 787 10^9/L, the Activity [15] was 18.8 pg and the Activity [16] was 56.5 fL. For the same compound, the Activity [17] was 18.7 pg, the Activity [18] was 2.93% and the Activity [19] was 11.8%.
